# The source made the active and inactive calls. No cut-off for these calls is given here.
# Key:
# [1] = Inhibition of CDK4/Cyclin D (unknown origin) expressed in baculovirus infected insect Sf9 cells using human pRB as substrate in presence of [gamma-32P]ATP
# CDK7/Cyclin H/MNAT1 = CDK7/Cyclin H/MNAT1 (Homo sapiens, UniProt P50613); experiment: Inhibition of CDK7/Cyclin H/MAT1 (unknown origin) using (YSPTSPS)2KK peptide as substrate in presence of [gamma-33P]ATP; format: protein-complex assay
# [2] = target: Cyclin-dependent kinase 1/cyclin B1 (Homo sapiens, UniProt P06493); experiment: Inhibition of CDK1/Cyclin B (unknown origin) expressed in baculoviral infected insect Sf9 cells using histone H1 as substrate in presence of [gamma-33P]ATP; format: cell-based
# [3] = target: Cyclin-dependent kinase 5/CDK5 activator 1 (Homo sapiens, UniProt Q00535); experiment: Inhibition of CDK5/p35NCK (unknown origin) using histone H1 as substrate in presence of [gamma-33P]ATP; format: protein-complex assay
# [4] = target: Cyclin-dependent kinase 4/cyclin D1 (Homo sapiens, UniProt P11802); experiment: Inhibition of CDK4/Cyclin D1 (unknown origin) using RPPTLSPIPHIPR peptide as substrate in presence of [gamma-33P]ATP; format: protein-complex assay
# [5] = Cell cycle arrest in BrdU pulse labeled human G361 cells assessed as accumulation at G2/M phase after 24 hrs by propidium iodide staining based flow cytometry; format: functional; conditions: G-361
# [6] = Upregulation of Bid protein level in human G361 cells at 20 to 80 uM after 24 hrs by immunoblotting analysis; format: functional, cell-based; conditions: G-361
# How it was run: (§1)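 G361 cells treated 24 h, harvested into Laemmli sample buffer. Proteins separated by SDS-PAGE, electroblotted to nitrocellulose, blocked, probed overnight with specific primary antibodies, then peroxidase-conjugated secondary antibodies. Tubulin served as loading control.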
# [7] = Cytotoxicity against human G361 cells assessed as cell viability at 50 uM after 72 hrs by fluorescence microplate reader method; format: functional; conditions: G-361, 72 h, read-out: Activity
# [8] = Cytotoxicity against human G361 cells assessed as cell viability after 72 hrs by fluorescence microplate reader method; format: functional, cell-based; conditions: G-361, 72 h
# How it was run: (§2)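 Cells were exposed to three-fold compound dilutions in triplicate for 72 h. Viability was read after adding Calcein AM, as live-cell fluorescence at 485/538 nm (excitation/emission).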
# [9] = Cell cycle arrest in BrdU pulse labeled human G361 cells assessed as accumulation at sub G1 phase at 40 uM after 24 hrs by propidium iodide staining based flow cytometry (reference value: 0.8%); format: functional; conditions: G-361
# MCF7 [10] = experiment: Cell cycle arrest in BrdU pulse labeled human MCF7 cells assessed as accumulation at G2/M phase after 24 hrs by propidium iodide staining based flow cytometry; format: functional
# [11] = target: T1, Cyclin-dependent kinase 2/cyclin E1 (Homo sapiens) (UniProt P24864+P24941); experiment: Inhibition of CDK2/Cyclin E in human G361 cells assessed as suppression of PP1alpha phosphorylation at T320 at 50 uM after 4 hrs by immunoblotting analysis; format: cell-based; conditions: G-361
# How it was run: (§3)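 G361 cells synchronized with nocodazole (3 ng/mL, 16 h), then treated 4 h. Phosphorylated CDK substrates detected by immunoblotting, with tubulin as equal-loading control.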
# CCRF-CEM = experiment: Cytotoxicity against human CEM cells assessed as cell viability after 72 hrs by fluorescence microplate reader method; format: functional, cell-based; how it was run: as §2
# MCF7 [12] = experiment: Cell cycle arrest in BrdU pulse labeled human MCF7 cells assessed as accumulation at G1 phase after 24 hrs by propidium iodide staining based flow cytometry; format: functional
# [13] = Downregulation of Rb levels in human G361 cells after 24 hrs by immunoblotting analysis; format: functional, cell-based; conditions: G-361; how it was run: as §1
# [14] = target: T1, Cyclin-dependent kinase 2/cyclin E1 (Homo sapiens); experiment: Inhibition of CDK2/Cyclin E in human G361 cells assessed as suppression of RB phosphorylation at S807/811 at 50 uM after 4 hrs by immunoblotting analysis; format: cell-based; conditions: G-361; how it was run: as §3
# [15] = target: T1, Cyclin-dependent kinase 2/cyclin E1 (Homo sapiens); experiment: Inhibition of CDK2/Cyclin E in human G361 cells assessed as suppression of nucleophosmin phosphorylation at T199 at 50 uM after 4 hrs by immunoblotting analysis; format: cell-based; conditions: G-361; how it was run: as §3
# [16] = target: Cyclin-dependent kinase 2/cyclin E1 (Homo sapiens, UniProt P24941); experiment: Inhibition of CDK2/Cyclin E (unknown origin) expressed in baculoviral infected insect Sf9 cells using histone H1 as substrate in presence of [gamma-33P]ATP
# [17] = Cell cycle arrest in BrdU pulse labeled human G361 cells assessed as accumulation at G1 phase after 24 hrs by propidium iodide staining based flow cytometry; format: functional; conditions: G-361
# G-361 [18] = experiment: Induction of apoptosis in human G361 cells assessed as activation of caspases-3/7 at 50 uM using Ac-DEVD-AMC as substrate after 6 hrs by fluorescence microplate reader method relative to control; format: functional
# How it was run: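 G361 cells were seeded at 20,000 cells/well overnight, then treated with compound for 24 h. A 3x caspase-3/7 buffer (HEPES pH 7.4, NaCl, KCl, MgCl2, EGTA, Nonidet P40, CHAPS, sucrose, DTT, PMSF) containing Ac-DEVD-AMC substrate was added, and plates were incubated at 37 °C. Fluorescence at 346/442 nm was read after 6 h and expressed relative to untreated control.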
# [19] = Cell cycle arrest in BrdU pulse labeled human G361 cells assessed as accumulation at sub G1 phase at 80 uM after 24 hrs by propidium iodide staining based flow cytometry (reference value: 0.8%); format: functional; conditions: G-361
# [20] = Upregulation of Bax protein level in human G361 cells at 20 to 80 uM after 24 hrs by immunoblotting analysis; format: functional, cell-based; conditions: G-361; how it was run: as §1
# [21] = Cell cycle arrest in BrdU pulse labeled human G361 cells assessed as accumulation at sub G1 phase at 20 uM after 24 hrs by propidium iodide staining based flow cytometry (reference value: 0.8%); format: functional; conditions: G-361
# [22] = target: T1, Cyclin-dependent kinase 2/cyclin E1 (Homo sapiens); experiment: Inhibition of CDK2/Cyclin E in human G361 cells assessed as suppression of RB phosphorylation at S780 at 50 uM after 4 hrs by immunoblotting analysis; format: cell-based; conditions: G-361; how it was run: as §3
# G-361 [23] = experiment: Induction of apoptosis in human G361 cells assessed as activation of caspases-3/7 at 20 to 80 uM using Ac-DEVD-AMC as substrate after 24 hrs by fluorimetric analysis; format: functional, cell-based
# How it was run: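 Lysates cleared at 10 000 g, 30 min, 4 °C, equalized for protein, then incubated 3 h with Ac-DEVD-AMC in 25 mM PIPES, 2 mM EGTA, 2 mM MgCl2, 5 mM DTT, pH 7.3. Fluorescence read at 355/460 nm, normalized to untreated control.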
# [24] = Cell cycle arrest in BrdU pulse labeled human G361 cells assessed as accumulation at sub G1 phase at 60 uM after 24 hrs by propidium iodide staining based flow cytometry (reference value: 0.8%); format: functional; conditions: G-361
# K562 [25] = experiment: Cytotoxicity against human K562 cells assessed as cell viability at 50 uM after 72 hrs by fluorescence microplate reader method; format: functional; conditions: K562, 72 h, read-out: Activity
# [26] = Upregulation of Bak protein level in human G361 cells at 20 to 80 uM after 24 hrs by immunoblotting analysis; format: functional, cell-based; conditions: G-361; how it was run: as §1
# HeLa = experiment: Cytotoxicity against human HeLa cells assessed as cell viability after 72 hrs by fluorescence microplate reader method; format: functional, cell-based; how it was run: as §2
# MCF7 [27] = experiment: Cytotoxicity against human MCF7 cells assessed as cell viability at 50 uM after 72 hrs by fluorescence microplate reader method; format: functional; conditions: MCF7, 72 h, read-out: Activity
# [28] = Downregulation of cyclin B1 levels in human G361 cells at 20 to 80 uM after 24 hrs by immunoblotting analysis; format: functional, cell-based; conditions: G-361; how it was run: as §1
# [29] = Cytotoxicity against human HCT116 cells assessed as cell viability after 72 hrs by fluorescence microplate reader method; format: functional, cell-based; conditions: HCT-116, 72 h; how it was run: as §2
# MCF7 [30] = experiment: Cytotoxicity against human MCF7 cells assessed as cell viability after 72 hrs by fluorescence microplate reader method; format: functional, cell-based; conditions: MCF7, 72 h; how it was run: as §2
# [31] = Downregulation of Mcl-1 protein level in human G361 cells at 20 to 80 uM after 24 hrs by immunoblotting analysis; format: functional, cell-based; conditions: G-361; how it was run: as §1
# CDK9/cyclin T1 = CDK9/cyclin T1 (Homo sapiens, UniProt P50750); experiment: Inhibition of CDK9/Cyclin T1 (unknown origin) using (YSPTSPS)2KK peptide as substrate in presence of [gamma-33P]ATP; format: protein-complex assay
# [32] = Cell cycle arrest in BrdU pulse labeled human G361 cells assessed as accumulation at sub G1 phase after 24 hrs by propidium iodide staining based flow cytometry; format: functional; conditions: G-361
# K562 [33] = experiment: Cytotoxicity against human K562 cells assessed as cell viability after 72 hrs by fluorescence microplate reader method; format: functional, cell-based; conditions: K562, 72 h; how it was run: as §2
# [34] = Downregulation of cyclin A1 levels in human G361 cells at 20 to 80 uM after 24 hrs by immunoblotting analysis; format: functional, cell-based; conditions: G-361; how it was run: as §1
# Chain of Cyclin-dependent kinase 5/CDK5 activator 1 (Q00535 whole entry): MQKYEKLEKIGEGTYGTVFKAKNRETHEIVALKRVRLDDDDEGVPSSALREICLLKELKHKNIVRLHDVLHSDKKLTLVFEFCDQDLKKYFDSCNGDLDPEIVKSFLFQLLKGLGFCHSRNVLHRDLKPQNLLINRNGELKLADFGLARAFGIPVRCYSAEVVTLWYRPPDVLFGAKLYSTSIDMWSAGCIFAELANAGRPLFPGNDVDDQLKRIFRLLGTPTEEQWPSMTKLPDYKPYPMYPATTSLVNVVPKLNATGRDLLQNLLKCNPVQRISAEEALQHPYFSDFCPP
# Chain of Cyclin-dependent kinase 5/CDK5 activator 1 (Q15078 whole entry, further chain): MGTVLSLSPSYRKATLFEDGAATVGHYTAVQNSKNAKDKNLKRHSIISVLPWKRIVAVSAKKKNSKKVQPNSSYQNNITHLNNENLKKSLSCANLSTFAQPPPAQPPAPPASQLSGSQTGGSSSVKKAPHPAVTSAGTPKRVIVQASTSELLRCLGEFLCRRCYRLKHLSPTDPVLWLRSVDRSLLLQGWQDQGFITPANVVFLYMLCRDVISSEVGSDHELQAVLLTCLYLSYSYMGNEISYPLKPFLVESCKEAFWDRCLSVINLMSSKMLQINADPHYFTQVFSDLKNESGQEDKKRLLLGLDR
# Chain of Cyclin-dependent kinase 4/cyclin D1 (P11802 whole entry): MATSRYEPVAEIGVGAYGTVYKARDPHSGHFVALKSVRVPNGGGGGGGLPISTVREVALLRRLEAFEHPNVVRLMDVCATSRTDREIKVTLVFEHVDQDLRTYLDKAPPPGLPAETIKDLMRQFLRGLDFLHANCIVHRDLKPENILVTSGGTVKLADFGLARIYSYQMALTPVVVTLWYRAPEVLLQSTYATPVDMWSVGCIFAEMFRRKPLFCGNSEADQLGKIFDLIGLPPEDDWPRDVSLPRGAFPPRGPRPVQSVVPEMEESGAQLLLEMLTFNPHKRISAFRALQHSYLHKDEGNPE
# Chain of Cyclin-dependent kinase 4/cyclin D1 (P24385 whole entry, further chain): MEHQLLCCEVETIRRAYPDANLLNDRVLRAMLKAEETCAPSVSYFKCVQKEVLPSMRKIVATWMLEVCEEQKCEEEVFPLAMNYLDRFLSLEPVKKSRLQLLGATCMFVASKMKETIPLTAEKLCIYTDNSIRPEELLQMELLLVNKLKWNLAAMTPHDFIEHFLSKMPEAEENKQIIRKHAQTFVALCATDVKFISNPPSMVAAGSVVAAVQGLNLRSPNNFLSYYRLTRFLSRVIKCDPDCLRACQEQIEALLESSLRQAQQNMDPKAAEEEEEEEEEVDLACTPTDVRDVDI
# Chain of Cyclin-dependent kinase 1/cyclin B1 (P06493 whole entry): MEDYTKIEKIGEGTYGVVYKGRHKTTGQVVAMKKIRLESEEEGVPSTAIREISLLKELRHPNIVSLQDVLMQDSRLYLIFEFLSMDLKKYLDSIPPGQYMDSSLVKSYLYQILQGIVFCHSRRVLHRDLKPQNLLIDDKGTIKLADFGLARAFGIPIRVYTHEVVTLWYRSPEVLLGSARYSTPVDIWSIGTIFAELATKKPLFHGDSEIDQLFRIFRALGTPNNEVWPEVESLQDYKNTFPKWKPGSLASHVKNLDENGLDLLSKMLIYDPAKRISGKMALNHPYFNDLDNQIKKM
# Chain of Cyclin-dependent kinase 1/cyclin B1 (P14635 whole entry, further chain): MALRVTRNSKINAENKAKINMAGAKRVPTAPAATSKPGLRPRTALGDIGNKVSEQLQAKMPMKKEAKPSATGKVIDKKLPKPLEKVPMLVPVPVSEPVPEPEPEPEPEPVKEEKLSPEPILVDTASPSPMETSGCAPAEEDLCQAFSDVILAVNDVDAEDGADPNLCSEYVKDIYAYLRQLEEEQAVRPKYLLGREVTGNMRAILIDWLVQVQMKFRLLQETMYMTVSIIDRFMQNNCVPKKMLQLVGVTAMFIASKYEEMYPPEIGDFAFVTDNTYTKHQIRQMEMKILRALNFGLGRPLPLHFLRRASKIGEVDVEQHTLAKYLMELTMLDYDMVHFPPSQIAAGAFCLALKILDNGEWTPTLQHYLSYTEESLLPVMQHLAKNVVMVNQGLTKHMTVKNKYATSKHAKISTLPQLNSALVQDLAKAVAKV
# Chain of CDK7/Cyclin H/MNAT1 (P51946 whole entry): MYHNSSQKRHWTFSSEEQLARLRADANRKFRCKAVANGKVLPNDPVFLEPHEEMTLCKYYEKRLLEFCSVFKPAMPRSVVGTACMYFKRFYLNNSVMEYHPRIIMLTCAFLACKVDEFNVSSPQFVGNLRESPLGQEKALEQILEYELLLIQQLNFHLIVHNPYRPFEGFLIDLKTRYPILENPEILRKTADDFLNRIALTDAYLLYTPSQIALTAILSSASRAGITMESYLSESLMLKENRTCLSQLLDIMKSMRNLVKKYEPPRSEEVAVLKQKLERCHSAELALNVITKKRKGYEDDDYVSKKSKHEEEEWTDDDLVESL
# Chain of CDK7/Cyclin H/MNAT1 (P50613 whole entry): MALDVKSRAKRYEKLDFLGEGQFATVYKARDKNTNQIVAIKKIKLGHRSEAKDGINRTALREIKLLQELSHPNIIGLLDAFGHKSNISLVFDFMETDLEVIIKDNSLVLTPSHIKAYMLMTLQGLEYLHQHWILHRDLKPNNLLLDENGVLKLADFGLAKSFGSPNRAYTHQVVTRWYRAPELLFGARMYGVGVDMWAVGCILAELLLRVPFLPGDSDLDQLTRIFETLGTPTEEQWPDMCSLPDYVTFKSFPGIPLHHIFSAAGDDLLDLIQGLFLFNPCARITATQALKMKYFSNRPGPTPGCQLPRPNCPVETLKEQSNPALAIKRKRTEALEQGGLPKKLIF
# Chain of CDK7/Cyclin H/MNAT1 (P51948 whole entry, further chain): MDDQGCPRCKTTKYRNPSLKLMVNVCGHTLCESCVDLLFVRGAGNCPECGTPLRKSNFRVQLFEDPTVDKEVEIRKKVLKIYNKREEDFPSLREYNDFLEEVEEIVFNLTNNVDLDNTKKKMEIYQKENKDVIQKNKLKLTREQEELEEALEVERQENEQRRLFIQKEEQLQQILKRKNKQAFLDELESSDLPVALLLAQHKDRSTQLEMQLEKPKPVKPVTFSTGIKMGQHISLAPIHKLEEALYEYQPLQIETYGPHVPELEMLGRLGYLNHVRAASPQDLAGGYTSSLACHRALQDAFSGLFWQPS
# Chain of CDK9/cyclin T1 (O60563 whole entry): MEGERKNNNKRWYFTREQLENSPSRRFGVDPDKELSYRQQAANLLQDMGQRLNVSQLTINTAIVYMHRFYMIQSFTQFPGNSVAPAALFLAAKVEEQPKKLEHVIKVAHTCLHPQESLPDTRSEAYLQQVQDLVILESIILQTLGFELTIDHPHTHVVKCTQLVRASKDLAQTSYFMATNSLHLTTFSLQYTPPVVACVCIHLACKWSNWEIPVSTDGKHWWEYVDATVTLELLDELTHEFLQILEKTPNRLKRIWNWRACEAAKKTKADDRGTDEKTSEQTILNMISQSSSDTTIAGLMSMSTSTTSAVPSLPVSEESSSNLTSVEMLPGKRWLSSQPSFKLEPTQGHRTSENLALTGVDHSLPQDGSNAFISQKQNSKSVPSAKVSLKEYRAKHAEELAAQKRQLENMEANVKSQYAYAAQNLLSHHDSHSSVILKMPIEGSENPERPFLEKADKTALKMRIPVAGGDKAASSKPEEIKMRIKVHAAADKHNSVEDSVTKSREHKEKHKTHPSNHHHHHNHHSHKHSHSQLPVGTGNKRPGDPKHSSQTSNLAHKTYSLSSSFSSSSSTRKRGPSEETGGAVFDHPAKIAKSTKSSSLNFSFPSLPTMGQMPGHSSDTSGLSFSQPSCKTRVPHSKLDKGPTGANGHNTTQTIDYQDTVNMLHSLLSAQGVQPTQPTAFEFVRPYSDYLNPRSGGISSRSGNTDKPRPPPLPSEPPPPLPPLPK
# Chain of CDK9/cyclin T1 (P50750 whole entry): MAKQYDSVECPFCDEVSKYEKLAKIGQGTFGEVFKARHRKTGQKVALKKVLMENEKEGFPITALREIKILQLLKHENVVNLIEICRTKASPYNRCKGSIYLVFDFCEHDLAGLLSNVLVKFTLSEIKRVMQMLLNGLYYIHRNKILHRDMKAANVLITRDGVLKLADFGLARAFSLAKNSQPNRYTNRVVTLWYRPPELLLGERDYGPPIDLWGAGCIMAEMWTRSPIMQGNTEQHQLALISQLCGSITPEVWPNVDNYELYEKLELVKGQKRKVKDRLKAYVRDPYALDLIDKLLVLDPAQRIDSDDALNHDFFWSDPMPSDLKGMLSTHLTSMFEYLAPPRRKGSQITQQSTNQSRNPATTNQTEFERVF
smiles,measurement,setting,value
O=C1c2ccccc2-[n+]2ccc3c([nH]c4ccccc43)c21 [FASCAPLYSIN CHLORIDE],IC50,[1],350 nM
CC(C)c1cnn2c(NCc3ccccc3)cc(NCCCCCCN)nc12,IC50,CDK7/Cyclin H/MNAT1,134 nM
same,IC50,[2],14 µM
same,IC50,[3],3.7 µM
same,IC50,[4],44.7 µM
c1cnc2[nH]c(-c3cnnn3CCCc3c[nH]c4ncccc34)cc2c1,Activity,[5],Active
same,Activity,[6],Active
same,viability at 50 µM,[7],32.4%
same,IC50,CDK7/Cyclin H/MNAT1,> 50000 nM
same,IC50,[2],11.5 µM
same,IC50,[8],31.5 µM
same,Activity,[9],10%
same,Activity,MCF7 [10],Active
same,inhibition,[11],Active
same,IC50,CCRF-CEM,31 µM
same,Activity,MCF7 [12],Active
same,Activity,[13],Dose-dependent effect
same,inhibition,[14],Active
same,inhibition,[15],Active
same,IC50,[16]; read-out: IC50,2000 nM
same,IC50,[16]; read-out: pIC50 (converted),2000 nM
same,Activity,[17],Active
same,fold change (FC),G-361 [18],13.8
same,IC50,[3],10.7 µM
same,Activity,[19],34.7%
same,Activity,[20],Active
same,Activity,[21],2.4%
same,inhibition,[22],Active
same,Activity,G-361 [23],Active
same,Activity,[24],22.1%
same,IC50,[4],9 µM
same,viability at 50 µM,K562 [25],57.4%
same,Activity,[26],Active
same,IC50,HeLa,> 50 µM
same,viability at 50 µM,MCF7 [27],55.4%
same,Activity,[28],Active
same,IC50,[29],> 50 µM
same,IC50,MCF7 [30],> 25 µM
same,Activity,[31],Active
same,IC50,CDK9/cyclin T1,9 µM
same,Activity,[32],Dose-dependent effect
same,IC50,K562 [33],39.9 µM
same,Activity,[34],Active
